# Experimental data reported in ChEMBL document CHEMBL4342521 (J Med Chem, 2020).
# Active and inactive are the calls of the source. No cut-off for these calls is given here.
# Legend:
# [1] = system: MV4-11; test: Inhibition of MDM2 degradation in human MV4-11 cells harboring wild type p53/FLT3-ITD mutant at 100 nM after 12 hrs in presence of MDM2 inhibitor RG7388 by Western blot analysis relative to control; type: functional; settings: MV4-11, 12 h
# Outline: (§1)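 Cells (1,500,000 per well) grown 12 h, then drug-treated as specified. Lysed in RIPA buffer, sonicated, centrifuged, protein normalized by BCA. Run on 4–12% Bis-Tris gels in MES, transferred, probed overnight at 4 °C with primary antibodies at 1/1000. Actin served as reference for LC3-II quantitation.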
# [2] = system: SNB-75; test: Antiproliferative activity against human SNB75 cells assessed as reduction in cell viability after 48 hrs by CellTiter-Blue assay; type: functional; settings: SNB-75, 48 h, read-out: LC50 (the source's name)
# Outline: (§2)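 NCI-60 panel lines grown in RPMI1640 with 10% FBS at 37 °C, 5% CO₂. Seeded at 5,000–10,000 cells/well and pre-incubated overnight. Exposed for 48 h to six 10-fold dilutions (top final 10 μM), with a time-zero plate read at dosing. CellTiter-Blue (0.125 mg/mL) for 2–4 h, fluorescence 560/590 nm, triplicate curves.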
# [3] = biological target: Aminopeptidase N (Sus scrofa) (UniProt P15145); test: Inhibition of porcine kidney microsomal APN at 10 uM using L-leucine-p-nitroanilide as substrate preincubated for 5 mins followed by substrate addition and measured after 30 mins by microplate reader analysis; type: subcellular; settings: Sus scrofa domesticus
# Outline: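 Porcine kidney microsomal aminopeptidase (CD13) with test agent (final 50 and 10 μM; bestatin 10 μM as reference), 5 min, then L-leucine-p-nitroanilide added. Incubated 30 min at 37 °C; absorbance read at 405 nm.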
# [4] = system: SF-295; test: Antiproliferative activity against human SF295 cells assessed as reduction in cell viability after 48 hrs by CellTiter-Blue assay; type: functional; settings: SF-295, 48 h, read-out: LC50 (the source's name)
# Outline: (§3)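 Cells grown in RPMI1640 with 10% FBS at 37 °C, 5% CO₂. 5,000–10,000 cells/well were pre-incubated overnight, and a time-zero CellTiter-Blue read was taken. Six 10-fold dilutions (top final 10 μM) were applied for 48 h, followed by 0.125 mg/mL CellTiter-Blue for 2–4 h. Resorufin fluorescence was read at ex 560/em 590 nm. […] Triplicates.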
# [5] = system: MOLM-14; test: Antiproliferative activity agaisnt human MOLM14 cells expressing wild type p53/FLT3-ITD mutant assessed as cell death at 10 uM after 48 hrs by CellTiter-blue assay; type: functional, cell-based
# [6] = system: EKVX; test: Antiproliferative activity against human EKVX cells assessed as reduction in cell viability after 48 hrs by CellTiter-Blue assay; type: functional; settings: read-out: LC50 (the source's name); outline: as §3
# [7] = biological target: Matrix metalloproteinase-9 (Homo sapiens) (UniProt P14780); test: Inhibition of MMP-9 (unknown origin) at 10 to 50 uM incubated for 10 to 15 mins and measured after 2 hrs by fluorescence based assay
# Outline: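 MMP-2/MMP-9 in activation buffer with test agent (final 50 and 10 μM), 10–15 min incubation, then fluorogenic substrate added. Incubated 2 h at 37 °C; fluorescence read at 320/405 nm. Kit MMP inhibitor was the positive control.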
# [8] = system: OVCAR-8; test: Antiproliferative activity against human OVCAR8 cells assessed as reduction in cell viability after 48 hrs by CellTiter-Blue assay; type: functional; settings: OVCAR-8, 48 h, read-out: LC50 (the source's name); outline: as §3
# [9] = system: NCI-H23; test: Antiproliferative activity against human NCI-H23 cells assessed as reduction in cell viability after 48 hrs by CellTiter-Blue assay; type: functional; settings: NCI-H23, 48 h, read-out: LC50 (the source's name); outline: as §3
# [10] = system: SK-MEL-2; test: Antiproliferative activity against human SK-MEL-2 cells assessed as reduction in cell viability after 48 hrs by CellTiter-Blue assay; type: functional; settings: SK-MEL-2, 48 h, read-out: LC50 (the source's name); outline: as §3
# [11] = system: RS4-11; test: Induction of apoptosis in human RS4:11 cells harboring wild type p53/FLT3 assessed as cleavage of pro-caspase 3 at 200 nM after 24 hrs by Western blot analysis; type: functional, cell-based; outline: as §1
# [12] = system: HL-60; test: Induction of autophagy in p53 null human HL60 cells harboring wild type FLT3 assessed as LC-3 degradation at 50 to 200 nM after 24 hrs by Western blot analysis; type: functional, cell-based; outline: as §1
# [13] = system: A549; test: Antiproliferative activity against human A549 cells assessed as reduction in cell viability after 48 hrs by CellTiter-Blue assay; type: functional; settings: A549, 48 h, read-out: LC50 (the source's name); outline: as §3
# [14] = system: ACHN; test: Antiproliferative activity against human ACHN cells assessed as reduction in cell viability after 48 hrs by CellTiter-Blue assay; type: functional; settings: read-out: LC50 (the source's name); outline: as §3
# [15] = biological target: Histone deacetylase 5 (Homo sapiens, UniProt Q9UQL6); test: Inhibition of recombinant human HDAC5 using Boc-Lys (trifluoroacetyl)-AMC as substrate preincubated for 1 hr followed by substrate addition and measured after 2 hrs by fluorescence based micro plate reader analysis
# Outline: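 Recombinant enzyme was preincubated with serially varied inhibitor for 1 h at 30 °C. Boc-Lys(trifluoroacetyl)-AMC was then added to a final 50 μM and incubated 2 h at 30 °C. The reaction was stopped with developer containing trypsin and TSA, and fluorescence (ex 360/em 460 nm) was read 30 min later. Inhibition was taken relative to control wells and fitted to a variable-slope log(inhibitor) curve. Values are the mean of at least three experiments.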
# [16] = system: MV4-11; test: Antiproliferative activity agaisnt human MV4-11 cells expressing wild type p53/FLT3-ITD mutant assessed as cell death at 10 uM after 48 hrs by CellTiter-blue assay; type: functional, cell-based
# [17] = system: SK-MEL-28; test: Antiproliferative activity against human SK-MEL-28 cells assessed as reduction in cell viability after 48 hrs by CellTiter-Blue assay; type: functional; settings: SK-MEL-28, 48 h, read-out: LC50 (the source's name); outline: as §3
# [18] = system: MOLT-4; test: Antiproliferative activity against human MOLT4 cells assessed as reduction in cell viability after 48 hrs by CellTiter-Blue assay; type: functional; settings: MOLT-4, 48 h, read-out: LC50 (the source's name); outline: as §3
# [19] = system: MV4-11; test: Inhibition of autophagy in human MV4-11 cells assessed as cell death at 200 nM after 24 hrs in presence of 5 uM of chloroquine by CellTiter-blue dye based spectrophotometric analysis; type: functional
# Outline: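 MV4-11 cells grown 12 h, then given 200 nM test agent alone or with z-VAD, chloroquine (5 μM) or wortmannin (100 nM) for 24 h. Viability by CellTiter-Blue (0.125 mg/mL, 2–4 h), resorufin fluorescence 560/590 nm, compared with t = 0 wells; n = 3.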
# [20] = system: MDA-MB-468; test: Antiproliferative activity against human MDA-MB-468 cells assessed as reduction in cell viability after 48 hrs by CellTiter-Blue assay; type: functional; settings: MDA-MB-468, 48 h, read-out: LC50 (the source's name); outline: as §3
# [21] = system: U-251; test: Antiproliferative activity against human U251 cells assessed as reduction in cell viability after 48 hrs by CellTiter-Blue assay; type: functional; settings: U-251, 48 h, read-out: LC50 (the source's name); outline: as §2
# [22] = system: RXF 393; test: Antiproliferative activity against human RXF393 cells assessed as reduction in cell viability after 48 hrs by CellTiter-Blue assay; type: functional; settings: RXF 393, 48 h, read-out: LC50 (the source's name); outline: as §3
# Chain of Matrix metalloproteinase-9 (Homo sapiens) (P14780 whole entry): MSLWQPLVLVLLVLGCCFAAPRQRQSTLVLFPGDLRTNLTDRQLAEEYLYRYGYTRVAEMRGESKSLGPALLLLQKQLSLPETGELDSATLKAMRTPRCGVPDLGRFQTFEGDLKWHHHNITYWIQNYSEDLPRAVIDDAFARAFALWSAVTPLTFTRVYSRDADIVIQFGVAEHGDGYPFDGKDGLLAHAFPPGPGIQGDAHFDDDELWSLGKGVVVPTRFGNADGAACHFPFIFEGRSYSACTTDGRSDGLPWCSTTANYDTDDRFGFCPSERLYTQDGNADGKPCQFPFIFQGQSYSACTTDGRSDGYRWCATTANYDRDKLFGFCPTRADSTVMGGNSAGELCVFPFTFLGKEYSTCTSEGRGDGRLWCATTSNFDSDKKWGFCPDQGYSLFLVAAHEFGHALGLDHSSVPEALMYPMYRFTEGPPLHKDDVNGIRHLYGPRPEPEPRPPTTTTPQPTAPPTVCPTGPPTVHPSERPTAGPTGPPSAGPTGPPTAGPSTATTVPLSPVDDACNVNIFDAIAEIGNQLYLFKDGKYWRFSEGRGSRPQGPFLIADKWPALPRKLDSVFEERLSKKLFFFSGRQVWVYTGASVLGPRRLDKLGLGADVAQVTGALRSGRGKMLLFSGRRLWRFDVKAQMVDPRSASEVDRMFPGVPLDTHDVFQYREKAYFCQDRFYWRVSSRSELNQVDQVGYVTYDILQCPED
# Chain of Histone deacetylase 5 (Q9UQL6 whole entry): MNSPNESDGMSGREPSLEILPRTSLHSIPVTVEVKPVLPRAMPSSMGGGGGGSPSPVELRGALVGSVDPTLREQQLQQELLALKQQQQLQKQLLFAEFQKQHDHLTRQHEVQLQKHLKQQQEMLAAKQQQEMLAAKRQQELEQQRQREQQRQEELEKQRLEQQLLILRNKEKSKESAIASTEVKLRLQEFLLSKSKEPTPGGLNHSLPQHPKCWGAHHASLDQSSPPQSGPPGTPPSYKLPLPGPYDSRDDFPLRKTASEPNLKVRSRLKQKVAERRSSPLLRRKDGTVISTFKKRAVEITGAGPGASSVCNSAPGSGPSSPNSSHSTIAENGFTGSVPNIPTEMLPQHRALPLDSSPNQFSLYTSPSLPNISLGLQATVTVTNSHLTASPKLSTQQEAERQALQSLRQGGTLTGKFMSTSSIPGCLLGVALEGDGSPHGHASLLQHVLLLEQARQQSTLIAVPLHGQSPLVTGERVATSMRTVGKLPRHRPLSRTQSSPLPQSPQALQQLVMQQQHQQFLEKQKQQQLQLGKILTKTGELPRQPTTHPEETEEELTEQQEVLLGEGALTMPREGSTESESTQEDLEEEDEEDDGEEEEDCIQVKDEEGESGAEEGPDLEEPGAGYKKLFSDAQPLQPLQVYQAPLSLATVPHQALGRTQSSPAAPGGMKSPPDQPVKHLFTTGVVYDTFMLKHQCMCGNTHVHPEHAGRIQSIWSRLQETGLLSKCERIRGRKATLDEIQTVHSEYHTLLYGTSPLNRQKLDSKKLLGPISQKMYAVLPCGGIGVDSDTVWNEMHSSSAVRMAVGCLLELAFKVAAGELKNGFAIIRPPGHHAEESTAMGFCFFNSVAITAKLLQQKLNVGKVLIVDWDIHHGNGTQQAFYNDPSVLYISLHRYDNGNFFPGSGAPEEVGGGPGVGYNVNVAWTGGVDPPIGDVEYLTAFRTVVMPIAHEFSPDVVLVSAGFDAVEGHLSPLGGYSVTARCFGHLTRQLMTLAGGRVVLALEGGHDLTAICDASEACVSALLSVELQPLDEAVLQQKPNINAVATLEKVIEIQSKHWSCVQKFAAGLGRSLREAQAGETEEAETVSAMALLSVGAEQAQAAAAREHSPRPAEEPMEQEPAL
# Chain of Aminopeptidase N (Sus scrofa) (P15145 whole entry): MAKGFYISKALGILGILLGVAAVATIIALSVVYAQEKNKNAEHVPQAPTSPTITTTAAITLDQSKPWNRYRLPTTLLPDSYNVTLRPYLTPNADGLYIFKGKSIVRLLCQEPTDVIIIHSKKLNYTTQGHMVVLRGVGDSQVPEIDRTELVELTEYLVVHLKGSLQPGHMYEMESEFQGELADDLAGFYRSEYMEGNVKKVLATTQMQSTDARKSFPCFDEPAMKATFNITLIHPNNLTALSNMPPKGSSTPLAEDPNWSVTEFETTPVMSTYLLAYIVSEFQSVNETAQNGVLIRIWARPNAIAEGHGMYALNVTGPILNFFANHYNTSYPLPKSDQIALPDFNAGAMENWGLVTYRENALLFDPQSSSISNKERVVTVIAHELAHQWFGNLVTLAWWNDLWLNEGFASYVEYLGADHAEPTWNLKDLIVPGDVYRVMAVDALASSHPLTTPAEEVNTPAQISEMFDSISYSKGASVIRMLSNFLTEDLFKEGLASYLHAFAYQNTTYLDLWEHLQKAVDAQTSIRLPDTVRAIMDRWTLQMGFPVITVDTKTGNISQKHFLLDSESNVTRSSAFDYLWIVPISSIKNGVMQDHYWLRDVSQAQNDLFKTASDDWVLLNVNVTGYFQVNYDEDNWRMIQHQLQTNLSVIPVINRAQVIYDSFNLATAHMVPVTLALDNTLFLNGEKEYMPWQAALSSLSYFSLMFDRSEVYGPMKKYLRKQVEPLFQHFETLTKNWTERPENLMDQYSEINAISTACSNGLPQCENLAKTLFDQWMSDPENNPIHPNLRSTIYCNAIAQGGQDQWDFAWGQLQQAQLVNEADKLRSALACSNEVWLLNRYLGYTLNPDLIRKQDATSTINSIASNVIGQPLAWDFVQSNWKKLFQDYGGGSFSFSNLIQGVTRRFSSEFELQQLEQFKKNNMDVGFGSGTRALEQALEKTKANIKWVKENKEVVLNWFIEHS
compound,measurement,setting,value
CCCNNC(=O)/C=C/c1ccc(CNCCc2c(C)[nH]c3ccccc23)cc1.O=C(O)C(F)(F)F,inhibition at 0.1 µM,[1],100%
same,CC50,[2],> 10 µM
same,inhibition,[3],inactive
same,CC50,[4],> 10 µM
same,Activity,[5],Active
same,CC50,[6],> 10 µM
same,inhibition,[7],inactive
same,CC50,[8],> 10 µM
same,CC50,[9],> 10 µM
same,CC50,[10],> 10 µM
same,Activity,[11],Active
same,Activity,[12],inactive
same,CC50,[13],> 10 µM
same,CC50,[14],> 10 µM
same,IC50,[15],> 10 µM
same,Activity,[16],Active
same,CC50,[17],0.893 µM
same,CC50,[18],> 10 µM
same,inhibition,[19],inactive
same,CC50,[20],> 10 µM
same,CC50,[21],4.28 µM
same,CC50,[22],0.666 µM
